Data set [1] deals with MS2 coat protein. The data set can be described thus: apparent Kd, MS2 coat protein; higher = weaker binding; RNA-MaP array; theophylline 2 mM where present. An outline of the steps: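 Designs were transcribed by stalled E. coli RNA polymerase on Illumina sequencing-chip clusters. They were titrated with SNAP-549-labelled MS2 coat protein from 0.7 or 1.5 nM, doubling to 3 µM, without and then with constant ligand. Buffer: 100 mM Tris-HCl pH 7.5, 80 mM KCl, 4 mM MgCl2, BSA, DTT, yeast tRNA, Tween-20. Green signal was normalised to red-channel RNA signal and control-cluster median Fmax. Apparent Kd is the median of filtered per-cluster binding-curve fits.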

The test system of data set [2] is MS2 coat protein. The data set can be described thus: apparent Kd, MS2 coat protein; higher = weaker binding; RNA-MaP array. Summed up:
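Fluorescently labeled MS2 coat protein, from 1.5 nM to 3 μM, was incubated at room temperature with designed RNAs transcribed on an Illumina sequencing chip from sequenced DNA templates. Times ran from 0.8–1.5 h at the lowest concentrations to 10–20 min at the highest, in Tris-HCl pH 7.5 buffer with KCl, MgCl2, BSA, DTT, tRNA and Tween20, with or without input ligand. Each apparent Kd is the median of per-cluster binding-curve fits, and designs with fewer than 10 measured clusters were excluded.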

The mark [3] stands for this setting: designed as: OFF switch for theophylline, no ligand.
Where [4] appears, read: ligand present: theophylline, designed as: OFF switch for theophylline.
The mark [5] stands for this setting: designed as: ON switch for theophylline, no ligand.
[6] abbreviates: ligand present: theophylline, designed as: ON switch for theophylline.
Setting [7] is: designed as: OFF switch for flavin mononucleotide, no ligand.
The mark [8] stands for this setting: ligand present: flavin mononucleotide, designed as: OFF switch for flavin mononucleotide.
The mark [9] stands for this setting: designed as: ON switch for flavin mononucleotide, no ligand.
Where [10] appears, read: ligand present: flavin mononucleotide, designed as: ON switch for flavin mononucleotide.
Where [11] appears, read: designed as: OFF switch for tryptophan, no ligand.
The mark [12] stands for this setting: ligand present: tryptophan, designed as: OFF switch for tryptophan.

A word on the apparent Kd: it is the concentration giving half-maximal binding under the conditions of the assay. As to “AAACAUUGCUGCGAUACCAGACAUGAGGAUCACCCAUGUACCAAGGUAAGAAAAUAACAUGUCCCUUGGCAGCGCAGCAAUGAAA”, the results for the “apparent Kd” value in the data set on MS2 coat protein [1] (setting [3]) and with MS2 coat protein [1] (setting [4]) were 16.4 nM and 418 nM, respectively.

As to “AGCGACAUGCGUGAUACCAGCUACAUGAGGAUCACCCAUGUACGUCAGUAAUGACUGUGUAGCCCUUGGCAGCAUAAUGCAUGUC”, the entries for the “apparent Kd” value with MS2 coat protein [1] (setting [3]) and in the data set on MS2 coat protein [1] (setting [4]) were 34.4 nM and 67.2 nM, respectively. “AAGGUGAUCCCAGAUACCAGCCUAACAUGAGGAUCACCCAUGUUUGGGACGAAAGUCCCAGGCCCUUGGCAGCUGGGUUGCCAAG”: the figures for the “apparent Kd” value in the data set on MS2 coat protein [1] (setting [5]) and with MS2 coat protein [1] (setting [6]) were 225 nM and 30.3 nM, respectively. As for “UGUAACAUGAGGAUCACCCAUGUGAGUGAUACCAGACUAGUAUUAGUCCCUUGGCAGCACGCUGGGCGAGUGUAUAGUCUAUGCG”, the “apparent Kd” value was 85.9 nM in the data set with MS2 coat protein [1] (setting [5]) and 84.9 nM with MS2 coat protein [1] (setting [6]). For “AAACAUUGCUCAGAUACCAGACAUGAGGAUCACCCAUGUACCAAGGUAAAGAAAUAACGUGUCCCUUGGCAGCUGAGCAAUGAAA”, the “apparent Kd” value was 10.2 nM in the data set with MS2 coat protein [1] (setting [3]) and 109 nM in the data set on MS2 coat protein [1] (setting [4]). For “GUAUGGCUCGAGGAUAUGUACGUAGGAGACUAGACAGAAGGCGAUACAUGAGGAUCACCCAUGUCCUAUUAACC”, the “apparent Kd” value in the data set on MS2 coat protein [2] (setting [7]) was 188 nM; in the data set with MS2 coat protein [2] (setting [8]), 129 nM.

“AAGCGUAGCUAGGAUAUGUAAUGACGGCUUUGAACAGAAGGAGCUACAUGAGGAUCACCCAUGUGUCCGACACA”: the “apparent Kd” value in the data set on MS2 coat protein [2] (setting [7]) was found to be 15.9 nM; with MS2 coat protein [2] (setting [8]), 125 nM. With “AUGCAUCUAGGAUAUGCGGUGAUUUACAUGAGGAUCACCCAUGUAGACCACCGGUCUAGAGCAGAAGGAGAUGUGG”, the entries for the “apparent Kd” value with MS2 coat protein [2] (setting [7]) and in the data set with MS2 coat protein [2] (setting [8]) were 5.17 nM and 5.54 nM, respectively.

Take “AUGCAACAUGAGGAUCACCCAUGUGGUGAUACCAGUCGACAAGUAGACCCUUGGCAGCACAGCCGAUAUCGAGAGAGAUUUUUGG”: the entries for the “apparent Kd” value in the data set with MS2 coat protein [2] (setting [5]) and in the data set with MS2 coat protein [2] (setting [6]) were 487 nM and 650 nM, respectively. Regarding “CUAACUCGUGUUAGGAUAUGGUAAGGGCUAGCCACCCAGAAGGAACAUGAGGAUCACCCAUGUCGACAGUCCCG”, the “apparent Kd” value in the data set with MS2 coat protein [2] (setting [7]) was 17.8 nM; in the data set with MS2 coat protein [2] (setting [8]) it was 49.1 nM. For “UUCUUACAUGAGGAUCACCCAUGUUCUGAUAGAGCAGGAUAUGAUGGUUAGAAGUAGAAAUCAGAAGGGCUCCAUG”, the “apparent Kd” value in the data set with MS2 coat protein [2] (setting [9]) was 100 nM; in the data set on MS2 coat protein [2] (setting [10]) it was 19.8 nM. Consider “GUUUUCAAGUCGGCCGCCACUGAUACAAUCCUCACCGGUUCACAUGAGGAUCACCCAUGUUCGCUCAGGACCGGGACCUUCUGUG”, for which the “apparent Kd” value in the data set with MS2 coat protein [2] (setting [11]) came to 127 nM; in the data set on MS2 coat protein [2] (setting [12]), 108 nM. With “CACGAUCGAGAAGAGUGCAACAUGAGGAUCACCCAUGUAUUCAGAAGGGCCACGACCUUAGUAGGGCAGGAUAUGAUACGAUAC”, the results for the “apparent Kd” value in the data set on MS2 coat protein [2] (setting [9]) and with MS2 coat protein [2] (setting [10]) were 26.2 nM and 19.9 nM, respectively.

With “GACAGUUUAUAGGAUAUCGACUCGACUGGGCAUCGAGAAGGAUAAACAUGAGGAUCACCCAUGUGUGGUAGGAA”, the results for the “apparent Kd” value with MS2 coat protein [2] (setting [7]) and in the data set with MS2 coat protein [2] (setting [8]) were 39.2 nM and 125 nM, respectively. In the same order, the values of “AACGCGCAAGAGAAGGGACGGGAGAUUCCGUGGGCUCUGAUCCUACAUGAGGAUCACCCAUGUAGUCAGGAUAUCUGGAGACGC” are 106 nM and 124 nM. In the same order, the values of “CUCCCUCAGUCAGGAUAUGUGUCUUCCCAACAGGACAUGAGGAUCACCCAUGUCGCAAGCAUGGGACAGAAGGGACAUGGAGCC” are 23.8 nM and 19.6 nM. Consider “GUAACACAUGAGGAUCACCCAUGUUCCGAUACCAGUAUUGAAGAUUACCCUUGGCAGCGGGUAGGUCGGAGUGGACGGCCCGAGC”, for which the “apparent Kd” value in the data set with MS2 coat protein [2] (setting [6]) came to 26.1 nM. Turning to “UAUAUGAAGGGAGGAUAUGACCGAGAGUAAAUGUCAGAAGGCCCGUUUCUUCACCAACGUCCGGUACAUGAGGAUCACCCAUGU”, the figures for the “apparent Kd” value in the data set on MS2 coat protein [2] (setting [9]) and in the data set with MS2 coat protein [2] (setting [10]) were 11.3 nM and 8.86 nM, respectively. For “AAUGAAUCCAAGAAGGAACACCAGGCGCACGUAAUCCAACAUGAGGAUCACCCAUGUAUAUUCUGUAAGGAUAUUGGAUUAAAG”, the “apparent Kd” value came to 7.45 nM with MS2 coat protein [2] (setting [7]) and 7.24 nM with MS2 coat protein [2] (setting [8]). With “GGACUACAUGAGGAUCACCCAUGUUUUUAAGACACAGGAUAUGAUCACCGCGGACAUGUAUCAGAAGGGUGUACAU”, the figures for the “apparent Kd” value in the data set on MS2 coat protein [2] (setting [9]) and with MS2 coat protein [2] (setting [10]) were 21.8 nM and 10.1 nM, respectively. In the same order, the values of “CGGUUACAUGAGGAUCACCCAUGUUCCAUGGUUGAAGGAUAUGGCGACGGCGCGUGGGUACCAGAAGGUCAGGCAC” are 26 nM and 19.6 nM. Take “AAACGCUAUGCGGCCGCCACUAAGGUUGGCGUCUAUGUCGUUUAAGACAUGAGGAUCACCCAUGUUAGGACCGGGCAUGUCCGCG”: the “apparent Kd” value with MS2 coat protein [2] (setting [11]) was determined as 21.2 nM; in the data set on MS2 coat protein [2] (setting [12]), 21.1 nM.

“GUGCGCGUAAAAGGAUAUUCGGAUGAUAGAACUCGAAACUACAUGAGGAUCACCCAUGUCAAGAAGAAGAAGGUUUGGCGAAAU”: the “apparent Kd” value was found to be 57.1 nM in the data set with MS2 coat protein [2] (setting [7]) and 31.7 nM in the data set with MS2 coat protein [2] (setting [8]).

(Values after the EternaBench riboswitch data.)
